Measurements published in ChEMBL document CHEMBL4007430, “Synthesis and Cytostatic and Antiviral Profiling of Thieno-Fused 7-Deazapurine Ribonucleosides” (J Med Chem, 2017).

What was measured:
Adenosine kinase [1] = target: T1, Adenosine kinase (Homo sapiens, UniProt P55263); assay: Drug metabolism in human HCT116 cells assessed as ADK-mediated 4-Methylsulfanyl-8-(beta-D-ribofuranosyl)-8H-thieno[3,2:4,5]-pyrrolo[2,3-d]pyrimidine-5-O-monophosphate Sodium Salt formation per 5 x10^5 cells at 1 umol/L after 1 hr by UPLC-MS/MS analysis; type: ADME, cell-based; settings: 1 µM
K562 = assay: Cytotoxicity against human K562 cells assessed as cell growth inhibition after 72 hrs by MTS assay; type: functional, cell-based; settings: K562, 72 h
How it was run: (§1)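 Cells were exposed to compound for 3 days, then stained with MTS as a quantitative metabolic read-out. IC50 is the concentration that inhibits cell growth by 50%.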

HCT-116 [2] = assay: Cytotoxicity against p53 deficient human HCT116 cells assessed as cell growth inhibition after 72 hrs by MTS assay; type: functional, cell-based; settings: HCT-116, 72 h; how it was run: as §1
Adenosine kinase [3] = target: T1, Adenosine kinase; assay: Drug metabolism in human BJ cells assessed as ADK-mediated 4-Methylsulfanyl-8-(beta-D-ribofuranosyl)-8H-thieno[3,2:4,5]-pyrrolo[2,3-d]pyrimidine-5-O-monophosphate Sodium Salt formation per 5 x10^5 cells at 10 umol/L after 3 hrs by UPLC-MS/MS analysis; type: ADME, cell-based; settings: 10 µM
Adenosine kinase [4] = target: T1, Adenosine kinase; assay: Drug metabolism in human HCT116 cells assessed as ADK-mediated 4-Methylsulfanyl-8-(beta-D-ribofuranosyl)-8H-thieno[3,2:4,5]-pyrrolo[2,3-d]pyrimidine-5-O-monophosphate Sodium Salt formation per 5 x10^5 cells at 10 umol/L after 3 hrs by UPLC-MS/MS analysis; type: ADME, cell-based; settings: 10 µM
Adenosine kinase [5] = target: T1, Adenosine kinase; assay: Drug level in human HCT116 cells assessed as ADK-mediated compound formation treated with 4-Methylsulfanyl-8-(beta-D-ribofuranosyl)-8H-thieno[3',2':4,5]-pyrrolo[2,3-d]pyrimidine at 10 umol/L after 1 hr by UPLC-MS/MS analysis; type: ADME, cell-based
U2OS = assay: Cytotoxicity against human U2OS cells assessed as cell growth inhibition after 72 hrs by MTS assay; type: functional, cell-based
Adenosine kinase [6] = target: T1, Adenosine kinase; assay: Drug level in human HCT116 cells assessed as ADK-mediated compound formation treated with 4-Methylsulfanyl-8-(beta-D-ribofuranosyl)-8H-thieno[3',2':4,5]-pyrrolo[2,3-d]pyrimidine at 1 umol/L after 3 hrs by UPLC-MS/MS analysis; type: ADME, cell-based
Adenosine kinase [7] = target: T1, Adenosine kinase; assay: Drug level in human HCT116 cells assessed as ADK-mediated compound formation treated with 4-Methylsulfanyl-8-(beta-D-ribofuranosyl)-8H-thieno[3',2':4,5]-pyrrolo[2,3-d]pyrimidine at 10 umol/L after 3 hrs by UPLC-MS/MS analysis; type: ADME, cell-based
CCRF-CEM = assay: Cytotoxicity against human CCRF-CEM cells assessed as cell growth inhibition after 72 hrs by MTS assay
Adenosine kinase [8] = target: T1, Adenosine kinase; assay: Drug metabolism in human HCT116 cells assessed as ADK-mediated 4-Methylsulfanyl-8-(beta-D-ribofuranosyl)-8H-thieno[3,2:4,5]-pyrrolo[2,3-d]pyrimidine-5-O-monophosphate Sodium Salt formation per 5 x10^5 cells at 1 umol/L after 3 hrs by UPLC-MS/MS analysis; type: ADME, cell-based; settings: 1 µM
Adenosine kinase [9] = target: T1, Adenosine kinase; assay: Drug level in human BJ cells assessed as ADK-mediated compound formation treated with 4-Methylsulfanyl-8-(beta-D-ribofuranosyl)-8H-thieno[3',2':4,5]-pyrrolo[2,3-d]pyrimidine at 10 umol/L after 3 hrs by UPLC-MS/MS analysis; type: ADME, cell-based
HCT-116 [10] = assay: Cytotoxicity against human HCT116 cells assessed as cell growth inhibition after 72 hrs by MTS assay; type: functional, cell-based; settings: HCT-116, 72 h; how it was run: as §1
MRC5 = assay: Cytotoxicity against human MRC5 cells assessed as cell growth inhibition after 72 hrs by MTS assay; type: cell-based; settings: MRC5, 72 h; how it was run: as §1
HL-60 = assay: Cytotoxicity against human HL60 cells assessed as reduction in cell viability after 72 hrs by XTT assay; type: functional, cell-based; settings: HL-60, 72 h
How it was run: (§2)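 Cells were incubated with compound for 3 days. Viability was then measured with the XTT tetrazolium assay.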

Adenosine kinase [11] = target: T1, Adenosine kinase; assay: Drug level in human BJ cells assessed as ADK-mediated compound formation treated with 4-Methylsulfanyl-8-(beta-D-ribofuranosyl)-8H-thieno[3',2':4,5]-pyrrolo[2,3-d]pyrimidine at 1 umol/L after 3 hrs by UPLC-MS/MS analysis; type: ADME, cell-based
Adenosine kinase [12] = target: T1, Adenosine kinase; assay: Drug metabolism in human HCT116 cells assessed as ADK-mediated 4-Methylsulfanyl-8-(beta-D-ribofuranosyl)-8H-thieno[3,2:4,5]-pyrrolo[2,3-d]pyrimidine-5-O-monophosphate Sodium Salt formation per 5 x10^5 cells at 10 umol/L after 1 hr by UPLC-MS/MS analysis; type: ADME, cell-based; settings: 10 µM
Adenosine kinase [13] = target: T1, Adenosine kinase; assay: Drug metabolism in human BJ cells assessed as ADK-mediated 4-Methylsulfanyl-8-(beta-D-ribofuranosyl)-8H-thieno[3,2:4,5]-pyrrolo[2,3-d]pyrimidine-5-O-monophosphate Sodium Salt formation per 5 x10^5 cells at 1 umol/L after 1 hr by UPLC-MS/MS analysis; type: ADME, cell-based; settings: 1 µM
Adenosine kinase [14] = target: T1, Adenosine kinase; assay: Drug metabolism in human BJ cells assessed as ADK-mediated 4-Methylsulfanyl-8-(beta-D-ribofuranosyl)-8H-thieno[3,2:4,5]-pyrrolo[2,3-d]pyrimidine-5-O-monophosphate Sodium Salt formation per 5 x10^5 cells at 1 umol/L after 3 hrs by UPLC-MS/MS analysis; type: ADME, cell-based; settings: 1 µM
Adenosine kinase [15] = target: T1, Adenosine kinase; assay: Drug level in human HCT116 cells assessed as ADK-mediated compound formation treated with 4-Methylsulfanyl-8-(beta-D-ribofuranosyl)-8H-thieno[3',2':4,5]-pyrrolo[2,3-d]pyrimidine at 1 umol/L after 1 hr by UPLC-MS/MS analysis; type: ADME, cell-based
HepG2 = assay: Cytotoxicity against human HepG2 cells assessed as reduction in cell viability after 72 hrs by XTT assay; type: functional, cell-based; settings: HepG2, 72 h; how it was run: as §2
A549 = assay: Cytotoxicity against human A549 cells assessed as cell growth inhibition after 72 hrs by MTS assay; type: functional, cell-based; settings: A549, 72 h; how it was run: as §1
Adenosine kinase [16] = target: T1, Adenosine kinase; assay: Drug level in human BJ cells assessed as ADK-mediated compound formation treated with 4-Methylsulfanyl-8-(beta-D-ribofuranosyl)-8H-thieno[3',2':4,5]-pyrrolo[2,3-d]pyrimidine at 10 umol/L after 1 hr by UPLC-MS/MS analysis; type: ADME, cell-based
[17] = Cytotoxicity against mrp-1/mdr-1 overexpressing human CEM-DNR-bulk cells assessed as cell growth inhibition after 72 hrs by MTS assay; type: functional, cell-based
How it was run: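 Cells were exposed to compound for 3 days, then stained with MTS as a quantitative metabolic read-out.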

BJ = assay: Cytotoxicity against human BJ cells assessed as cell growth inhibition after 72 hrs by MTS assay; type: cell-based; how it was run: as §1
[18] = Cytotoxicity against human K562-TAX cells assessed as cell growth inhibition after 72 hrs by MTS assay; type: functional, cell-based; how it was run: as §1
HeLa S3 = assay: Cytotoxicity against human HeLaS3 cells assessed as reduction in cell viability after 72 hrs by XTT assay; type: functional, cell-based; settings: HeLa S3, 72 h; how it was run: as §2
Adenosine kinase [19] = target: T1, Adenosine kinase; assay: Drug level in human BJ cells assessed as ADK-mediated compound formation treated with 4-Methylsulfanyl-8-(beta-D-ribofuranosyl)-8H-thieno[3',2':4,5]-pyrrolo[2,3-d]pyrimidine at 1 umol/L after 1 hr by UPLC-MS/MS analysis; type: ADME, cell-based
Adenosine kinase [20] = target: T1, Adenosine kinase; assay: Drug level assessed as human ADK-mediated compound formation treated with 4-Methylsulfanyl-8-(beta-D-ribofuranosyl)-8H-thieno[3',2':4,5]-pyrrolo[2,3-d]pyrimidine at 50 uM after 30 mins by HPLC analysis; type: ADME; settings: 0.5 h
Adenosine kinase [21] = target: T1, Adenosine kinase; assay: Drug metabolism in human BJ cells assessed as ADK-mediated 4-Methylsulfanyl-8-(beta-D-ribofuranosyl)-8H-thieno[3,2:4,5]-pyrrolo[2,3-d]pyrimidine-5-O-monophosphate Sodium Salt formation per 5 x10^5 cells at 10 umol/L after 1 hr by UPLC-MS/MS analysis; type: ADME, cell-based; settings: 10 µM
Adenosine kinase [22] = target: T1, Adenosine kinase; assay: Drug level assessed as human ADK-mediated compound formation treated with adenosine at 50 uM after 30 mins by HPLC analysis; type: ADME; settings: 0.5 h

T1 sequence (P55263 whole entry): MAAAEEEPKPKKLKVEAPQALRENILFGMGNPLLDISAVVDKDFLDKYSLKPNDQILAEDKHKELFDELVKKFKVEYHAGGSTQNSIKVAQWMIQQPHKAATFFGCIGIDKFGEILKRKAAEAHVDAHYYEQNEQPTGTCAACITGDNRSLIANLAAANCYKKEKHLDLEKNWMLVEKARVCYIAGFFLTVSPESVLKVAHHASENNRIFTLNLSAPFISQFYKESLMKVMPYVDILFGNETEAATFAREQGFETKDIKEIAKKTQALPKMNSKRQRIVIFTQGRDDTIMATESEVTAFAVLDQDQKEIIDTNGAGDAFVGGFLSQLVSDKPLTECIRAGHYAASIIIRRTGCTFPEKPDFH

`CSc1ncnc2c1c1ccsc1n2[C@@H]1O[C@H](COP(=O)([O-])O)[C@@H](O)[C@H]1O.[Na+]` showed a Drug metabolism (Adenosine kinase [1]) of 76.2 pmol, an IC50 (K562) of 1320 nM and an IC50 (HCT-116 [2]) of 260 nM. For the same molecule, the Drug metabolism (Adenosine kinase [3]) was 6862.8 pmol, the Drug metabolism (Adenosine kinase [4]) was 144.3 pmol and the Drug metabolism (Adenosine kinase [5]) was “Metabolite_Detected”. For the same molecule, the IC50 (U2OS) was 2590 nM, the Drug metabolism (Adenosine kinase [6]) was “Metabolite_Detected” and the Drug metabolism (Adenosine kinase [7]) was “Metabolite_Detected”. The IC50 (CCRF-CEM) was 190 nM, the Drug metabolism (Adenosine kinase [8]) was 75.6 pmol and the Drug metabolism (Adenosine kinase [9]) was “Metabolite_Detected”. It also gave an IC50 (HCT-116 [10]) of 250 nM, an IC50 (MRC5) of over 50000 nM and an IC50 (HL-60) of 770 nM. For the same molecule, the Drug metabolism (Adenosine kinase [11]) was “Metabolite_Detected”, the Drug metabolism (Adenosine kinase [12]) was 98.5 pmol and the Drug metabolism (Adenosine kinase [13]) was 13.8 pmol. The Drug metabolism (Adenosine kinase [14]) was 4933.3 pmol, the Drug metabolism (Adenosine kinase [15]) was “Metabolite_Detected” and the IC50 (HepG2) was 770 nM. The IC50 (A549) was over 50000 nM, the Drug metabolism (Adenosine kinase [16]) was “Metabolite_Detected” and the IC50 [17] was over 50000 nM. It also gave an IC50 (BJ) of 730 nM, an IC50 [18] of over 50000 nM and an IC50 (HeLa S3) of 2190 nM. For the same molecule, the Drug metabolism (Adenosine kinase [19]) was “Metabolite_Detected”, the Drug metabolism (Adenosine kinase [20]) was “Metabolite_Detected” and the Drug metabolism (Adenosine kinase [21]) was 6694.3 pmol.
For `Nc1ncnc2c1ncn2[C@@H]1O[C@H](COP(=O)(O)O)[C@@H](O)[C@H]1O` [ADENOSINE PHOSPHATE], the Drug metabolism (Adenosine kinase [22]) was “Metabolite_Detected”.
